Assay outcomes: PubChem BioAssay, several laboratories
MC4R antag cAMP: human MC4R antagonism in cAMP assay; P32245; MC4R-expressing cells, MTII-stimulated cAMP, LANCE TR-FRET; inhibition, % at 6.5 µM; hit rate 0.48% among 360,000; AID 540295;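 active = inhibition above its plate's cutoff, the mean of tested wells on that plate plus 3 SD, cut at about 29% in these data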;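 note: 0% = Melanotan II alone and 100% = Melanotan II plus saturating MCL0020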
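Material: human MC4R-expressing U2OS cells. Probe or stimulus: Melanotan II challenge. Dosing: 6.5 µM single dose. Times: 30-min compound, 1-h challenge, 1-h detection, room temperature. Technique: TR-FRET with Eu-cAMP and labeled anti-cAMP, 671 nm. Replication: singlicate.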
PfG6PD inh: PfG6PD (Plasmodium falciparum) enzyme inhibition; inhibition, % at 20 µM; hit rate 0.78% among 350,000; PfGluPho enzyme, NADPH resazurin-diaphorase fluorescence; AID 504690;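 active = inhibition reaching at least a set limit at 20 µM in the primary screen, cut at about 59% in these data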;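 note: 0% = DMSO wells with substrate and 100% = DMSO wells lacking glucose-6-phosphate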
MC4R ag barr: agonists of human melanocortin 4 receptor (MC4R) beta-arrestin; P32245; hit rate 0.98% among 360,000; activation, % at 8.9 µM; U2OS MC4R beta-arrestin complementation, luminescence; percent of melanotan II response, DMSO zero;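 active = activation above a per-plate cutoff, the mean activation of sample wells on that plate plus 3 SD, cut at about 8% in these data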
B2AR ag: activates human beta-2 adrenergic receptor causing internalization | P07550 | Am2.2-beta2AR cells, FAP receptor internalization, flow cytometry | response, % (concentration not given with the values) | hit rate 0.43% among 340,000;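 active = response above a set limit, near 3 SD of response in nonfluorescent compounds, cut at about 42% in these data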
ABHD5 PLIN5 PPI: ABHD5-PLIN5 protein interaction inhibition; inhibition, % at 4 µM; Q00G26+Q8WTS1; Split G. princeps luciferase complementation, luminescence, 4 h; hit rate 0.78% among 360,000;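 active = inhibition above the mean inhibition across every tested compound plus 3 SD, cut at about 22% in these data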;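 note: 0% = DMSO only wells and the 100% control is not disclosed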
Target sequence (Q00G26 whole entry, looked up): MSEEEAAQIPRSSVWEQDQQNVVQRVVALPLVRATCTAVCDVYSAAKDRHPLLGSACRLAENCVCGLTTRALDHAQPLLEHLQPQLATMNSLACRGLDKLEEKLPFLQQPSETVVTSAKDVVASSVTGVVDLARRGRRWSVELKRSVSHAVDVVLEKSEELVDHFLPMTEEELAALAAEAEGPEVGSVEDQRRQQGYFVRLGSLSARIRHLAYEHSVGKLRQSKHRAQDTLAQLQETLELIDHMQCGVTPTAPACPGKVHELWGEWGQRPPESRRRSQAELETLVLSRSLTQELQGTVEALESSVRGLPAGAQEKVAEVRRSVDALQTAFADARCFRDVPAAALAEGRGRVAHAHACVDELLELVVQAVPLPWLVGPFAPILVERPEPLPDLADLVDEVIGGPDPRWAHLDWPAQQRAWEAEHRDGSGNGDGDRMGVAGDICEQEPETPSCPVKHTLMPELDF
Target sequence (Q8WTS1 whole entry, looked up): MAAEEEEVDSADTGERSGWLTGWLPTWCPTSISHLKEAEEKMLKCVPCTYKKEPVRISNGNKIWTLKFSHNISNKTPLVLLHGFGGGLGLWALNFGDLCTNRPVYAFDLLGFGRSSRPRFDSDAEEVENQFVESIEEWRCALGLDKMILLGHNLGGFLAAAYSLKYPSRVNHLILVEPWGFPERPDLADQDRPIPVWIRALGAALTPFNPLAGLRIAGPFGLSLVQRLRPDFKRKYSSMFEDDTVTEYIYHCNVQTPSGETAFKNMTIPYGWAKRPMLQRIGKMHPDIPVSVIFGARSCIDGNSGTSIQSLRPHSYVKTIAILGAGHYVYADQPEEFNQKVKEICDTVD
Active calls of the source: *; / = no result shown; ! = repeats disagree. Hits are enriched below; roughly 3% of the tested compounds scored in any of these assays.

SMILES | MC4R antag cAMP | PfG6PD inh | MC4R ag barr | B2AR ag | ABHD5 PLIN5 PPI
C=CC[C@@H](CC(=O)N[C@H](CO)Cc1ccccc1)C(=O)N[C@H](COC(=O)[C@@H](CC=C)CC(=O)OC(C)(C)C)Cc1ccccc1 | 12 | 1 | 9.8* | 1 | -1
COc1ccccc1-c1cc(C(F)(F)F)nc(S(=O)(=O)CCCC(=O)O)n1 | 14 | -12 | 1 | -3 | 14
O=C(CN1CCOCC1)Nc1cccc(C(=O)Nc2cccc(C(F)(F)F)c2)c1 | 3 | -4 | -3 | -5 | -7
CCCc1ccc(OCC(O)CN2CCN(c3ccccn3)CC2)cc1 (centres undefined) | 3 | 2 | 3 | -9 | 12
COc1cc(/C=C(\C#N)c2ccccn2)ccc1OCC(=O)Nc1cccc(C(F)(F)F)c1 | 4 | -2 | 1 | 76* | 6
CC1=C(SCc2ccccc2)C(=O)c2ccccc2C1=O | 8 | 105* | -2 | 5 | -10
c1ccc(-[n+]2nc(Nc3cccc4ccccc34)sc2-c2c3ccccc3cc3ccccc23)cc1 | -3 | 83* | -1 | 1 | 11
CS(=O)(=O)c1ccc2nc(NC(=O)c3ccc(NS(=O)(=O)c4ccc(F)c(F)c4)cc3)sc2c1 | 10 | -17 | 0 | 8 | 6
COc1cc(-c2nc(-c3ccccc3)c(-c3cccs3)[nH]2)cc(OC)c1OC | 17 | -2 | -1 | 25 | 5
CCC(=O)OCCNc1cc(Sc2nccn2C)c2nonc2c1[N+](=O)[O-] | -24 | 29 | -3 | 83* | 7
CCN(C(=O)COc1cccc2cccnc12)C1CCS(=O)(=O)C1 (centres undefined) | 6 | 17 | -2 | -1 | -1
CCC(=O)CN(Cc1cc(OC)ccc1OC)S(=O)(=O)c1ccccc1Br | -2 | -3 | -1 | -8 | 1
CCOC(=O)c1oc2ccccc2c1NC(=O)c1ccc2c(c1)OCO2 | 11 | -9 | 9.4* | -2 | 5
CSC(SC)=C(C#N)C(=O)c1ccccc1 | 38* | 14 | 24* | 70* | -4
NC(=O)c1ccsc1NC(=O)c1ccc(S(=O)(=O)N2CCCc3ccccc32)cc1 | 6 | 8 | 8.5* | 13 | -3
COc1ccc(-c2nn(-c3ccccc3)cc2C=O)cc1[N+](=O)[O-] | -4 | -3 | 9.5* | -2 | -1
COc1ccc(CNC(=O)c2ccc(CS(=O)(=O)c3ccc(Br)cc3)o2)cc1 | 6 | 7 | -1 | -9 | -1
Cc1snc(SCC(=O)c2ccc([N+](=O)[O-])cc2)c1C#N | 2 | 62* | 0 | -13 | -16
COc1ccc(-c2csc3nc(-c4cccnc4)nc(N4CCC(C(N)=O)CC4)c23)cc1OC | 13 | 14 | -2 | 21 | 14
CNc1nc(Cl)nc2ncn(C)c12 | -2 | -7 | 0 | -7 | 1
Cc1ccccc1CNC(=O)CN(c1cccc([N+](=O)[O-])c1)S(C)(=O)=O | 30* | -20 | 1 | -2 | -2
CC(C)c1ccc(/C=C/c2[nH]c(=O)[nH]c(=O)c2[N+](=O)[O-])cc1 | 10 | -32 | -1 | 10 | 22*
OC1(c2ccccc2)CNCCc2ccccc21 (centres undefined) | 9 | -5 | -1 | 1 | -5
Cc1ccc(NC(=O)C(Cc2ccccc2)NC(=O)OCc2ccccc2)cc1C (centres undefined) | 11 | 3 | 8.8* | -5 | -11
CCCC(=O)N1CCN(c2ccc(NC(=O)c3cc4ccccc4o3)cc2Cl)CC1 | 4 | 98* | 6 | 27 | -4
SMILES | MC4R antag cAMP | PfG6PD inh | MC4R ag barr | B2AR ag | ABHD5 PLIN5 PPI
COc1ccc(NC(=O)CN2C(=O)COc3ccc(S(=O)(=O)N4CCOCC4)cc32)cc1Cl | -3 | 4 | -3 | -6 | 8
COc1ccc(C(=O)N=C2SC3CS(=O)(=O)CC3N2c2ccc(N(C)C)cc2)cc1OC (centres undefined) | 10 | -9 | 1 | 54* | -9
O=C(NCc1cccc(CNC(=O)C(=O)NCc2ccco2)c1)C(=O)NCc1ccco1 | -1 | 4 | 9.6* | 1 | 3
Nc1ccc(CSc2ccc(Cl)cc2)c(Cl)c1 | 2 | 28 | 2 | -6 | -16
Cc1cc(C(C)(C)C)cc(C)c1S(=O)(=O)N1CC(=O)Nc2ccccc21 | 7 | -6 | 8.7* | -8 | -5
Cc1cccc(NCC(=O)N/N=C/c2ccc(Br)cc2)c1 | 0 | 2 | 8.4* | 10 | 6
CCC(C(=O)N1CCCCCC1)n1nc(C)n2c(cc3occc32)c1=O (centres undefined) | -5 | -12 | -2 | -11 | 2
CN(C)CCCNC(=O)C[C@H]1C[C@H](C(=O)N2CCCCC2)[C@@]2(CCc3ccccc3)c3[nH]c4cc(-c5ccco5)ccc4c3CCN2C1=O | 19 | 17 | 0 | 31 | 22*
CC1(C)Oc2ccc3ccc(=O)oc3c2/C(=C/Nc2cccc(O)c2)C1=O | 10 | -4 | 8.6* | 0 | -1
O=C(CC1OC(=O)c2ccccc21)Nc1cc(Cl)ccc1N1CCOCC1 (centres undefined) | 11 | 8 | 3 | 6 | 5
O=C1Nc2ccccc2/C1=C/c1cccnc1 | -18 | 8 | 0 | -11 | 17
COc1cccc(-c2c(C(=O)N/N=C/c3sccc3C)nnn2-c2nonc2N)c1 | 0 | 91* | -4 | 1 | -3
COc1ccccc1-c1nc(S(=O)(=O)c2ccccc2)c(N2CCCCC2)o1 | 32* | -8 | -1 | -4 | 15
Cc1ccc(C(=O)Oc2csc(=S)n2C(=O)c2ccc(C)cc2)cc1 | 5 | 60* | -1 | 2 | -10
CCCC(C)NNC(=O)c1cc2ccccc2[nH]1 (centres undefined) | 7 | -9 | -2 | 10 | 3
Cc1cc(N2CCN(c3ccccc3)CC2)nc2ccccc12 | -2 | 9 | 2 | -8 | -7
Cc1ccc(S(=O)(=O)Cn2nnnc2C(CC(C)C)N2CCN(C)CC2)cc1 (centres undefined) | 3 | 9 | 3 | 0 | 5
COc1ccc(OC)c(S(=O)(=O)N2CCC(C(=O)NCc3ccc4c(c3)OCO4)CC2)c1 | 18 | 9 | -3 | -10 | -3
O=C(Nc1ccccc1C(=O)Nc1ccccc1)c1cccs1 | 10 | 8 | 9.0* | -5 | -4
C=CCNC(=S)N1CCN(c2ncc(C(F)(F)F)cc2Cl)CC1 | 4 | 8 | 0 | -12 | -5
COc1ccc(NC(=O)CN(C)CC(=O)Nc2ccc(Cl)c(S(=O)(=O)N(C)C)c2)cc1 | -2 | 4 | -2 | -3 | 2
COC(=O)c1cccc(NC(=O)Nc2ccc(Cl)cc2Cl)c1 | 2 | 11 | 9.0* | 9 | 6
COc1cc(/C=C(/C#N)c2nc3ccccc3[nH]2)ccc1Oc1ncccc1[N+](=O)[O-] | 8 | -1 | 14* | -3 | 1
COc1ccc(C/C(C)=N/NC(=S)Nc2ccc(Cl)cc2)cc1 | -2 | 17 | -3 | 58* | -2
CCN1CCN(C(=S)Nc2ccc(Cl)c(Cl)c2)CC1 | 6 | 6 | -2 | 1 | -2
COc1ccc(-c2cc(=O)[nH][nH]2)cc1 | 8 | -8 | -2 | 8 | -35
